Series [1] has as its system 786-0. The experiment in a line: Antiproliferative activity against human 786-0 cells assessed as growth inhibition after 48 hrs by sulforhodamine B assay. The settings on record: 786-0, 48 h. The format is functional. Put shortly:
(§1)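 Cells in RPMI with penicillin:streptomycin added, exposed 48 h at 37 °C, 5% CO2 to 0.25, 2.5, 25 and 250 µg/mL compound in DMSO/RPMI (0.1% v/v). Doxorubicin (0.025–25 µg/mL) served as positive control. Cells were then fixed with 50% TCA and stained with sulforhodamine B, with protein read at 540 nm. Growth = 100×(T−T0)/(C−T0), using T0 and 48 h readings. GI50 was obtained by non-linear regression. Done in triplicate.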

Series [2] can be described thus: Antiproliferative activity against human PC3 cells assessed as growth inhibition after 48 hrs by sulforhodamine B assay. The settings on record: PC-3, 48 h. The series is classed as functional. In outline:
as §1
On the technique in general: Sulforhodamine B stains cellular protein and so reports cell mass.

Series [3] has as its system NCI-H460. The series is described as follows: Selectivity index, ratio of GI50 for human HaCaT cells to GI50 for human NCI-H460 cells. The format is functional.
Series [4] is described as follows: Antiproliferative activity against human OVCAR3 cells assessed as growth inhibition after 48 hrs by sulforhodamine B assay. The settings on record: OVCAR-3, 48 h. The format is functional. In outline:
as §1

Series [5] concerns NCI-H460. The series is described as follows: Antiproliferative activity against human NCI-H460 cells assessed as growth inhibition after 48 hrs by sulforhodamine B assay. The note with it: NCI-H460, 48 h. The format is functional. Put shortly:
as §1

For series [6], the system named is NCI/ADR-RES. The experiment in a line: Antiproliferative activity against human NCI/ADR-RES cells assessed as growth inhibition after 48 hrs by sulforhodamine B assay. The series is classed as functional. In outline:
as §1

In series [7] the test system is U-251. The experiment in a line: Antiproliferative activity against human U251 cells assessed as growth inhibition after 48 hrs by sulforhodamine B assay. The series is classed as functional. The settings on record: U-251, 48 h. In outline:
as §1

Series [8] relates to HaCaT. The series is described as follows: Selectivity index, ratio of GI50 for human HaCaT cells to GI50 for human MCF7 cells. The series is classed as functional.
The test system of series [9] is MCF7. The series is described as follows: Antiproliferative activity against human MCF7 cells assessed as growth inhibition after 48 hrs by sulforhodamine B assay. The format is functional. The note with it: MCF7, 48 h. Put shortly: as §1
For series [10], the system named is HaCaT. The experiment in a line: Selectivity index, ratio of GI50 for human HaCaT cells to GI50 for human 786-0 cells. The series is classed as functional.
Series [11] relates to HaCaT. The series is described as follows: Selectivity index, ratio of GI50 for human HaCaT cells to GI50 for human OVCAR3 cells. The series is classed as functional.
Series [12] can be described thus: Antiproliferative activity against human HaCaT cells assessed as growth inhibition after 48 hrs by sulforhodamine B assay. The series is classed as cell-based. In outline: as §1
Series [13] has as its system HaCaT. The experiment in a line: Selectivity index, ratio of GI50 for human HaCaT cells to GI50 for human PC3 cells. The series is classed as functional.
The subject of series [14] is HaCaT. The experiment in a line: Selectivity index, ratio of GI50 for human HaCaT cells to GI50 for human U251 cells. The format is functional.
Series [15] relates to HaCaT. The series is described as follows: Selectivity index, ratio of GI50 for human HaCaT cells to GI50 for human NCI/ADR-RES cells. The format is functional.

Molecules are shown by their SMILES. Converted amounts (≈) assume the structure as drawn. Bounds are passed on as bounds.

This is an account of results in ChEMBL document CHEMBL3352314, “Synthesis and antiproliferative activity of 8-hydroxyquinoline derivatives containing a 1,2,3-triazole moiety” (Eur J Med Chem, 2014).

Take `Ic1ccc(Cn2cc(CCCOc3cccc4cccnc34)nn2)cc1`: the GI50 in series [1] is 22.6 µg/mL (≈ 48.1 µM); in series [2], 24.7 µg/mL (≈ 52.5 µM); in [4] it was 24.7 µg/mL (≈ 52.5 µM); in [5] it was 24.6 µg/mL (≈ 52.3 µM); in [6], greater than 250 µg/mL; in [7] it was greater than 250 µg/mL. For the same compound, in series [9], the GI50 was found to be 25 µg/mL (≈ 53.2 µM). Further, the RatioGI50 in [3] is listed as greater than 10.2; in [8] it was greater than 10; in series [10], greater than 11.1; in [11], greater than 10.1; in series [13] it was greater than 10.1. Also, in [12], the concentration for 50% growth inhibition (GI50) at 48 h was greater than 250 µg/mL.

On to `Fc1ccc(Cn2cc(CCCOc3cccc4cccnc34)nn2)cc1`, for which the GI50 in series [1] was 195 µg/mL (≈ 538 µM); in series [2], 20.1 µg/mL (≈ 55.5 µM); in [4] it was 23.1 µg/mL (≈ 63.7 µM); in series [5], 34.4 µg/mL (≈ 94.9 µM); in series [6] it was 49.4 µg/mL (≈ 136 µM); in series [7] it was 20.7 µg/mL (≈ 57.1 µM). In addition, the 50% growth inhibitory concentration (GI50) in series [9] is 11.7 µg/mL (≈ 32.3 µM). Also, the RatioGI50 in series [3] came to 3.3; in [8], 9.8; in [10], 0.6; in [11] it was 5; in [14] it was 5.6; in series [15], 2.3. Moreover, the RatioGI50 in [13] is listed as 5.7. In addition, in series [12], the GI50 at 48 h was determined as 115 µg/mL (≈ 318 µM).

As to `Clc1ccc(Cn2cc(CCCOc3cccc4cccnc34)nn2)cc1`, the GI50 in [1] is 2.8 µg/mL (≈ 7.39 µM); in [2], 3.6 µg/mL (≈ 9.5 µM); in series [4], 8.1 µg/mL (≈ 21.4 µM); in series [5] it was 11.2 µg/mL (≈ 29.6 µM); in [6], 11.6 µg/mL (≈ 30.6 µM); in series [7], 3.4 µg/mL (≈ 8.97 µM). Further, the 50% growth inhibitory concentration (GI50) in series [9] worked out at 6.2 µg/mL (≈ 16.4 µM). The RatioGI50 in series [3] was 0.4; in [8], 0.7; in series [10], 1.5; in [11], 0.5; in [14], 1.2; in [15], 0.4. Moreover, the RatioGI50 in series [13] was found to be 1.2. Further, the GI50 at 48 h in [12] amounted to 4.2 µg/mL (≈ 11.1 µM).

As to `Brc1ccc(Cn2cc(CCCOc3cccc4cccnc34)nn2)cc1`, the GI50 in series [1] turned out to be 25.9 µg/mL (≈ 61.2 µM); in [2] it was 8.4 µg/mL (≈ 19.8 µM); in [4] it was 27.2 µg/mL (≈ 64.3 µM); in series [5] it was 11.7 µg/mL (≈ 27.6 µM); in series [6], 25.8 µg/mL (≈ 60.9 µM); in series [7], 8.4 µg/mL (≈ 19.8 µM). Moreover, in series [9], the GI50 was 28 µg/mL (≈ 66.1 µM). For the same compound, the RatioGI50 stood at 2.5 in [3]; 1 in series [8]; 1.1 in [10]; 1.1 in series [11]; 3.5 in series [14]; 1.1 in [15]. In addition, the RatioGI50 in [13] was 3.5. The 50% growth inhibitory concentration (GI50) at 48 h in series [12] came to 29.2 µg/mL (≈ 69 µM).

For `FC(F)(F)Oc1ccc(Cn2cc(CCCOc3cccc4cccnc34)nn2)cc1`, the concentration for 50% growth inhibition (GI50) in series [1] came to 7.9 µg/mL (≈ 18.4 µM); in series [2], 5 µg/mL (≈ 11.7 µM); in [4], 24.5 µg/mL (≈ 57.2 µM); in series [5] it was 10.4 µg/mL (≈ 24.3 µM); in series [6], 5.5 µg/mL (≈ 12.8 µM); in series [7], 9.8 µg/mL (≈ 22.9 µM). Besides, in [9], the GI50 was 3.1 µg/mL (≈ 7.24 µM). Further, the RatioGI50 in series [3] amounted to 0.4; in series [8], 1.3; in [10] it was 0.5; in series [11] it was 0.2; in series [14], 0.4; in series [15], 0.7. Moreover, the RatioGI50 in series [13] is 0.8. Further, in [12], the 50% growth inhibitory concentration (GI50) at 48 h was 4 µg/mL (≈ 9.34 µM).

Turning to `Fc1ccc(Cn2cc(CCCOc3cccc4cccnc34)nn2)cc1F`, the 50% growth inhibitory concentration (GI50) in series [1] was 8.5 µg/mL (≈ 22.3 µM); in series [2] it was 6.6 µg/mL (≈ 17.4 µM); in series [4], 63.5 µg/mL (≈ 167 µM); in series [5], 23.7 µg/mL (≈ 62.3 µM); in series [6], 42.1 µg/mL (≈ 111 µM); in series [7], 18.2 µg/mL (≈ 47.8 µM). Also, the 50% growth inhibitory concentration (GI50) in series [9] came to 21.3 µg/mL (≈ 56 µM). Also, the RatioGI50 was found to be 1.8 in series [3]; 1.9 in series [8]; 4.9 in series [10]; 0.7 in [11]; 2.3 in series [14]; 1 in series [15]. Also, the RatioGI50 in series [13] came to 6.3. Also, the GI50 at 48 h in series [12] amounted to 41.7 µg/mL (≈ 110 µM).

The term GI50 denotes the concentration at which growth is held to half of that of the control.
